Each block holds one molecule with its values, some of them ahead of it.
What was measured:
[1] = system: A375 cells; experiment: MTT cytotoxicity / cell viability assay, A375; type: cell-based, human; conditions: for IC50: Homo sapiens, A-375, 48 h; for selectivity index: IC50 melanocytes / IC50 A375
Outline: (§1)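 Cells in 5–10% FBS/DMEM were seeded at 5×10³ per well, refed at 24 h and grown to 70% confluence. They were treated for 48 h at 37°C, 5% CO2 with two-fold serial dilutions of test compound in DMSO (≤0.1%), […], in 8–10 repeats. After MTT, absorbance was read at 562 nm. Viability was expressed relative to DMSO controls and IC50 derived by nonlinear regression. Data are mean ± SD of ≥5 independent experiments in octuplicates.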

[2] = system: SK-Mel-28 cells; experiment: MTT cytotoxicity / cell viability assay, SK-Mel-28; type: cell-based, human; conditions: for IC50: Homo sapiens, SK-MEL-28, 48 h; for selectivity index: IC50 melanocytes / IC50 SK-Mel-28
Outline: as §1

[3] = system: Melanocyte; experiment: MTT cytotoxicity / cell viability assay, normal melanocytes; type: cell-based; conditions: Homo sapiens, 48 h
Outline: as §1

[4] = system: A431 cells; experiment: MTT cytotoxicity / cell viability assay, A431; type: cell-based, human; conditions: for IC50: Homo sapiens, A-431, 48 h; for selectivity index: IC50 HaCaT / IC50 A431
Outline: as §1

[5] = system: UWBCC1 cells; experiment: MTT cytotoxicity / cell viability assay, UWBCC1; type: cell-based, human; conditions: for IC50: Homo sapiens, 48 h; for selectivity index: IC50 HaCaT / IC50 UWBCC1
Outline: as §1

[6] = system: HaCaT; experiment: MTT cytotoxicity / cell viability assay, HaCaT keratinocytes; type: cell-based; conditions: Homo sapiens, 48 h
Outline: as §1

[7] = target: c-Kit (Homo sapiens, UniProt P10721); experiment: In vitro kinase activity assay; type: biochemical
Sequence of c-Kit (P10721 26-976): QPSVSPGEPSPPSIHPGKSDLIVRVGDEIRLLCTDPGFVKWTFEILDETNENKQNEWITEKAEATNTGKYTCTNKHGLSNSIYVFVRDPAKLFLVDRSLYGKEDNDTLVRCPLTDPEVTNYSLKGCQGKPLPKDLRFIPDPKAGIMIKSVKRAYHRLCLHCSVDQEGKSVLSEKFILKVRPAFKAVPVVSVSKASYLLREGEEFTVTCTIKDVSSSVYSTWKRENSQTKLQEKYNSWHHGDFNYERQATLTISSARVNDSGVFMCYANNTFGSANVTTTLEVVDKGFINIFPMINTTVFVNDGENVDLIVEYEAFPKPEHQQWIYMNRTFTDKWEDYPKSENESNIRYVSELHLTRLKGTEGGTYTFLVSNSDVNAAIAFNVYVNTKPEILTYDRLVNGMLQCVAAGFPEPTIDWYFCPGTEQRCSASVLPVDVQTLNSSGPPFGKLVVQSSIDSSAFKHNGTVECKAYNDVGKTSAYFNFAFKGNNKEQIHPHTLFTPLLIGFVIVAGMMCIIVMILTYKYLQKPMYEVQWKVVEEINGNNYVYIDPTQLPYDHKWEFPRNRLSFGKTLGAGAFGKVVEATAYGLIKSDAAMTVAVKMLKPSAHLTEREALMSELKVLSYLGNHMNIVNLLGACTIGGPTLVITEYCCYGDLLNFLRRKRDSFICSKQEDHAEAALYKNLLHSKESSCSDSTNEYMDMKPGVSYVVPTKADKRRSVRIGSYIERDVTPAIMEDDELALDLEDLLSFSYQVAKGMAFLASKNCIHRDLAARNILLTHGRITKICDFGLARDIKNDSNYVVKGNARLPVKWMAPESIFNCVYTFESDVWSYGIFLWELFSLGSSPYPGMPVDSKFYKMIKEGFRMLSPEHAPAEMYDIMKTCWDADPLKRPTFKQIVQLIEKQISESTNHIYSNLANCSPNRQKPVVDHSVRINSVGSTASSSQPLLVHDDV
Outline: (§2)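 Kinase profiling was run at Reaction Biology. IC50 values came from 10-dose mode, three-fold serial dilutions starting at 100 μM. Reference inhibitors were co-assayed at 1 and 10 μM.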

[8] = target: CDK2/Cyclin A (Homo sapiens, UniProt P24941); experiment: In vitro kinase activity assay; type: biochemical; conditions: 10-dose, three-fold serial dilution from 100 μM
Outline: as §2

[9] = target: mTOR/FRAP1 (Homo sapiens, UniProt P42345); experiment: In vitro kinase activity assay; type: biochemical; conditions: for IC50: mTOR/FRAP1 IC50, 10-dose, three-fold serial dilution from 100 μM
Outline: as §2

[10] = system: A375 cells; experiment: DAPI staining of apoptotic nuclei, A375; type: cell-based, human
Outline: (§3)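 Equal numbers of cells were seeded in T-25 flasks and exposed to test compound at different concentrations for 36 h. Cells were PBS-washed, stained with DAPI in PBS and imaged by fluorescence microscopy at 10x and 1.6×10x. Apoptotic nuclei were scored by morphology and expressed as percentage of cells.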

[11] = system: A431 cells; experiment: DAPI staining of apoptotic nuclei, A431; type: cell-based, human
Outline: as §3

[12] = target: CDK2/Cyclin E (Homo sapiens, UniProt P24941); experiment: In vitro kinase activity assay; type: biochemical; conditions: 10-dose, three-fold serial dilution from 100 μM
Outline: as §2

[13] = A375, treated 36 hours at ½IC50
[14] = A431, treated 36 hours at ½IC50

IC50 [7]: 0.33 µM | IC50 [8]: 12.7 µM | IC50 [9]: 1.64 µM
Compound: Cc1cc2oc(-c3ccc(OCc4ccccc4)cc3)c(O)c(=O)c2cc1Cl [F19, 2-(4-(Benzyloxy)phenyl)-6-chloro-3-hydroxy-7-methyl-4H-chromen-4-one]
IC50 [1]: 13 ± 2.6 µM | selectivity index [1]: 1.7 | IC50 [2]: 19 ± 3 µM | selectivity index [2]: 1.2 | IC50 [3]: 27 ± 1 µM | IC50 [4]: 1.5 ± 0.3 µM | selectivity index [4]: 19 | IC50 [5]: 1.1 ± 0.4 µM | selectivity index [5]: 25 | IC50 [6]: 28 ± 0.31 µM | DAPI (+) apoptotic cells ([10]; A375, treated 36 hours at IC50): 13.3% | DAPI (+) apoptotic cells [10, 13]: 5.6% | DAPI (+) apoptotic cells ([11]; A431, treated 36 hours at IC50): 14.2% | DAPI (+) apoptotic cells [11, 14]: 6.71%

Compound: COc1cc(OC)c(-c2oc3cc(Cl)ccc3c(=O)c2O)cc1OC [F24, 7-Chloro-3-hydroxy-2-(2,4,5-trimethoxyphenyl)-4H-chromen-4-one]
IC50 [1]: > 100 µM | IC50 [4]: > 100 µM

Compound: O=c1c(O)c(-c2ccc(OCc3ccccc3)cc2)oc2ccccc12 [F7, 2-(4-(Benzyloxy)phenyl)-3-hydroxy-4H-chromen-4-one]
IC50 [1]: 88 ± 35 µM | IC50 [4]: > 100 µM

Compound: Cc1cc2oc(-c3ccc(C(C)(C)C)cc3)c(O)c(=O)c2cc1Cl [F18, 2-(4-(Tert-butyl)phenyl)-6-chloro-3-hydroxy-7-methyl-4H-chromen-4-one]
IC50 [1]: > 100 µM | IC50 [4]: 24 ± 5.6 µM

Compound: COc1ccc2c(=O)c(O)c(-c3ccc(Br)cc3)oc2c1 [F12, 2-(4-Bromophenyl)-3-hydroxy-7-methoxy-4H-chromen-4-one]
IC50 [1]: > 100 µM | IC50 [4]: > 100 µM

IC50 [7]: 0.13 µM | IC50 [8]: 6.64 µM | IC50 [12]: 5.38 µM | IC50 [9]: > 100 µM
Compound: O=c1c(O)c(-c2ccccc2)oc2cc(Br)ccc12 [F14, 7-Bromo-3-hydroxy-2-phenyl-4H-chromen-4-one]
IC50 [1]: 15 ± 0.08 µM | selectivity index [1]: 1.4 | IC50 [2]: 22 ± 4.3 µM | IC50 [3]: 24 ± 0.84 µM | IC50 [4]: 5.3 ± 2.1 µM | selectivity index [4]: 4.5 | IC50 [5]: 3.3 ± 1.3 µM | selectivity index [5]: 7.3 | IC50 [6]: 24 ± 0.2 µM | DAPI (+) apoptotic cells ([10]; A375, treated 36 hours at IC50): 10.9% | DAPI (+) apoptotic cells [10, 13]: 6.2% | DAPI (+) apoptotic cells [11, 14]: 6.92%

IC50 [7]: 0.54 µM | IC50 [8]: 7.16 µM | IC50 [12]: 17.1 µM | IC50 [9]: 23.9 µM
Compound: Cc1ccc2c(=O)c(O)c(-c3cccc(Cl)c3)oc2c1 [F8, 2-(3-Chlorophenyl)-3-hydroxy-7-methyl-4H-chromen-4-one]
IC50 [1]: 8.4 ± 0.4 µM | selectivity index [1]: 3.1 | IC50 [2]: 22 ± 3 µM | selectivity index [2]: 1.1 | IC50 [3]: 26 ± 3.8 µM | IC50 [4]: 8.3 ± 2.1 µM | selectivity index [4]: 2.7 | IC50 [5]: 6.7 ± 1.5 µM | selectivity index [5]: 3.3 | IC50 [6]: 22 ± 0.2 µM | DAPI (+) apoptotic cells ([10]; A375, treated 36 hours at IC50): 11.3% | DAPI (+) apoptotic cells [10, 13]: 6.5% | DAPI (+) apoptotic cells ([11]; A431, treated 36 hours at IC50): 12.8% | DAPI (+) apoptotic cells [11, 14]: 5.84%

IC50 [7]: 1.34 µM | IC50 [8]: 2.62 µM | IC50 [12]: 3.34 µM | IC50 [9]: 28.7 µM
Compound: O=c1c(O)c(-c2ccc(O)c(O)c2)oc2cc(O)ccc12 [F0, 3´,4´,7-trihydroxyflavonol, reference compound]
IC50 [1]: 21 ± 1 µM | selectivity index [1]: 1.6 | IC50 [2]: 29 ± 4 µM | selectivity index [2]: 1.1 | IC50 [3]: 33 ± 2.7 µM | IC50 [4]: 26 ± 1 µM | selectivity index [4]: 1.2 | IC50 [5]: 28 ± 0.2 µM | selectivity index [5]: 1.1 | IC50 [6]: 30 ± 1.1 µM

Compound: COc1ccc2c(=O)c(O)c(-c3ccc(C(C)(C)C)cc3)oc2c1 [F13, 2-(4-(Tert-butyl)phenyl)-3-hydroxy-7-methoxy-4H-chromen-4-one]
IC50 [1]: 28 ± 24 µM | IC50 [4]: > 100 µM

Compound: O=c1c(O)c(-c2ccccc2)oc2ccccc12 [F1, 3-Hydroxy-2-phenyl-4H-chromen-4-one]
IC50 [1]: 14 ± 0.8 µM | selectivity index [1]: 1.9 | IC50 [2]: 21 ± 1 µM | selectivity index [2]: 1.2 | IC50 [3]: 27 ± 0.9 µM | IC50 [4]: 15 ± 0.04 µM | selectivity index [4]: 2.5 | IC50 [5]: 12 ± 0.8 µM | selectivity index [5]: 3.2 | IC50 [6]: 38 ± 0.02 µM

Compound: O=c1c(O)c(-c2ccc(Br)cc2Cl)oc2ccccc12 [F4, 2-(4-Bromo-2-chlorophenyl)-3-hydroxy-4H-chromen-4-one]
IC50 [1]: > 100 µM | IC50 [4]: 61 ± 30 µM

Compound: O=c1c(O)c(-c2ccc(SC(F)(F)F)cc2)oc2ccccc12 [F3, 3-Hydroxy-2-(4-((trifluoromethyl)thio)phenyl)-4H-chromen-4-one]
IC50 [1]: 14 ± 0.2 µM | selectivity index [1]: 2.2 | IC50 [2]: 5.2 ± 1.7 µM | selectivity index [2]: 6.0 | IC50 [3]: 31 ± 0.74 µM | IC50 [4]: 9.7 ± 2.3 µM | selectivity index [4]: 2.8 | IC50 [6]: 27 ± 0.7 µM

Compound: COc1cc(-c2oc3ccc(F)cc3c(=O)c2O)cc(OC)c1OC [F22, 6-Fluoro-3-hydroxy-2-(3,4,5-trimethoxyphenyl)-4H-chromen-4-one]
IC50 [1]: 15 ± 1.9 µM | selectivity index [1]: 1.6 | IC50 [3]: 24 ± 1.6 µM | IC50 [4]: 13 ± 2.6 µM | selectivity index [4]: 1.8 | IC50 [5]: 11 ± 2 µM | selectivity index [5]: 2.1 | IC50 [6]: 23 ± 1.9 µM

Compound: O=c1c(O)c(-c2ccc(C(F)(F)F)cc2C(F)(F)F)oc2ccccc12 [F5, 2-(2,4-Bis(trifluoromethyl)phenyl)-3-hydroxy-4H-chromen-4-one]
IC50 [1]: 95 ± 12 µM | IC50 [4]: > 100 µM

IC50 [7]: > 100 µM | IC50 [8]: > 100 µM
Compound: O=c1c(O)c(-c2cc(C(F)(F)F)cc(C(F)(F)F)c2)oc2ccccc12 [F6, 2-(3,5-Bis(trifluoromethyl)phenyl)-3-hydroxy-4H-chromen-4-one]
IC50 [1]: 7 ± 0.32 µM | selectivity index [1]: 3.7 | IC50 [2]: 27 ± 4.1 µM | IC50 [3]: 26 ± 1.3 µM | IC50 [4]: 8.6 ± 0.5 µM | selectivity index [4]: 3.6 | IC50 [5]: 6.6 ± 0.79 µM | selectivity index [5]: 4.7 | IC50 [6]: 31 ± 1.9 µM

IC50 [8]: 32.5 µM | inhibition of mTOR kinase activity (in words) [9]: did not substantively inhibit
Compound: Cc1ccc2c(=O)c(O)c(-c3ccc(C(C)(C)C)cc3)oc2c1 [F11, 2-(4-(Tert-butyl)phenyl)-3-hydroxy-7-methyl-4H-chromen-4-one]
IC50 [1]: 11 ± 2 µM | selectivity index [1]: 2.4 | IC50 [2]: 18 ± 2 µM | selectivity index [2]: 1.4 | IC50 [3]: 26 ± 1.1 µM | IC50 [4]: 4.7 ± 0.9 µM | selectivity index [4]: 4.7 | IC50 [5]: 9.7 ± 0.6 µM | selectivity index [5]: 2.3 | IC50 [6]: 25 ± 0.78 µM

IC50 [7]: 0.26 µM | IC50 [8]: 30.1 µM | inhibition of mTOR kinase activity (in words) [9]: did not substantively inhibit
Compound: CCOc1ccc(-c2oc3cc(Cl)ccc3c(=O)c2O)cc1F [F21, 7-Chloro-2-(4-ethoxy-3-fluorophenyl)-3-hydroxy-4H-chromen-4-one]
IC50 [1]: 8.6 ± 0.4 µM | selectivity index [1]: 3.2 | IC50 [2]: 12 ± 3 µM | selectivity index [2]: 2.3 | IC50 [3]: 27 ± 0.1 µM | IC50 [4]: 8.2 ± 0.2 µM | selectivity index [4]: 3.2 | IC50 [6]: 26 ± 0.4 µM | DAPI (+) apoptotic cells [10, 13]: 5.4% | DAPI (+) apoptotic cells ([11]; A431, treated 36 hours at IC50): 14.4% | DAPI (+) apoptotic cells [11, 14]: 8.8%

Compound: COc1cccc2c1C(=O)c1c(O)c3c(c(O)c1C2=O)C[C@@](O)(C(=O)CO)C[C@@H]3O[C@H]1C[C@H](N)[C@H](O)[C@H](C)O1 [Doxorubicin, reference compound]
IC50 [1]: 0.1 ± 0.01 µM | IC50 [2]: 0.23 ± 0.06 µM | IC50 [4]: 0.37 ± 0.02 µM | selectivity index [4]: 0.2 | IC50 [6]: 0.07 ± 0.01 µM

Compound: COc1cc(OC)c(-c2oc3ccccc3c(=O)c2O)cc1OC [F23, 3-Hydroxy-2-(2,4,5-trimethoxyphenyl)-4H-chromen-4-one]
IC50 [1]: 13 ± 3.1 µM | selectivity index [1]: 1.7 | IC50 [2]: 19 ± 3 µM | selectivity index [2]: 1.6 | IC50 [3]: 22 ± 1 µM | IC50 [4]: 12 ± 1.9 µM | selectivity index [4]: 2.0 | IC50 [5]: 9.4 ± 1.4 µM | selectivity index [5]: 2.6 | IC50 [6]: 24 ± 1.4 µM

Compound: COc1ccc(-c2oc3ccc(Br)cc3c(=O)c2O)cc1OC [F16, 6-Bromo-2-(3,4-dimethoxyphenyl)-3-hydroxy-4H-chromen-4-one]
IC50 [1]: 79.5 ± 9 µM | IC50 [4]: > 100 µM | IC50 [5]: 40 ± 0.89 µM

Compound: COc1cccc(-c2oc3cc(Br)ccc3c(=O)c2O)c1 [F15, 7-Bromo-3-hydroxy-2-(3-methoxyphenyl)-4H-chromen-4-one]
IC50 [1]: > 100 µM | IC50 [4]: > 100 µM

Compound: COc1cccc(-c2oc3ccccc3c(=O)c2O)c1 [F2, 3-Hydroxy-2-(3-methoxyphenyl)-4H-chromen-4-one]
IC50 [1]: 28 ± 2.3 µM | IC50 [4]: 21 ± 16 µM

Compound: COc1ccc(-c2oc3cc(C)ccc3c(=O)c2O)c(Br)c1OC [F10, 2-(2-Bromo-3,4-dimethoxyphenyl)-3-hydroxy-7-methyl-4H-chromen-4-one]
IC50 [1]: 31 ± 13 µM | IC50 [4]: 36 ± 0.1 µM | IC50 [5]: 11 ± 5 µM
